This note sets out measurements from ChEMBL document CHEMBL4049418, “6-OH-Phenanthroquinolizidine Alkaloid and Its Derivatives Exert Potent Anticancer Activity by Delaying S Phase Progression” (J Med Chem, 2017).

The nature of series [1]: Cytotoxicity against Sprague-Dawley rat primary neuronal cells assessed as reduction in cell viability at 300 nM after 24 hrs by MTT assay. In kind it is cell-based. Particulars: read-out: INH.
Series [2] deals with Bel-7402. Description: Inhibition of DNA synthesis in human Bel7402 cells assessed as reduction in BrdU incorporation preincubated for 1 hr followed by BrdU addition for 30 mins by FITC/propidium iodide staining based flow cytometry. In kind it is functional, cell-based. The method in brief: (§1)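 BEL-7402 cells (3 × 10⁵ per well) exposed to compounds 1 h, then labeled with 10 μM BrdU for 30 min; trypsinized, fixed in 70% ethanol at −20 °C ≥1 h, 2 N HCl 20 min, neutralized with 0.1 M borate, stained with anti-BrdU-FITC plus PI 30 min; BrdU-positive cells quantified by flow cytometry; three independent experiments, mean + SD.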

A short description of series [3]: Resistance factor, ratio of IC50 for human HL60/MX2 cells to IC50 for human HL60 cells. Type of series: functional. The method in brief: (§2)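 72 h treatment in triplicate; suspended lines (HL-60, K-562, K562/ADR, HL-60/MX2) read by MTT (4 h, SDS/isobutanol/HCl solubilization, 570 nm); adherent KB and KB/VCR (MEM, 10% FBS) by SRB after TCA fixation (540 nm); IC₅₀ by four-parameter logistic fit, mean of ≥3 independent experiments.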

Series [4] concerns Bel-7402. Description: Induction of apoptosis in human Bel7402 cells assessed as late apoptotic cells at 0.1 uM after 72 hrs by Annexin V/propidium iodide staining based flow cytometric analysis (reference value: 3.6%). In kind it is functional. The method in brief: (§3)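 BEL-7402 cells (3 × 10⁵ per well, 6-well plates) exposed for 72 h. Harvested, PBS-washed, resuspended in cold binding buffer with annexin V–FITC and PI, and stained 15 min in the dark at room temperature. Early apoptotic, late apoptotic and necrotic fractions quantified by flow cytometry.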

Series [5] concerns Bel-7402. The series is described as follows: Antiproliferative activity against human Bel7402 cells assessed as reduction in viability after 72 hrs by SRB assay. In kind it is functional, cell-based. The following applies: Bel-7402, 72 h. Summed up:
(§4)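 Cells seeded and dosed in triplicate for 72 h. Suspension lines (HL-60, K-562, K562/ADR, HL-60/MX2) were read by MTT: 5 mg/mL MTT stock added, 4 h at 37 °C, formazan dissolved in 10% SDS/5% isobutanol/10 mM HCl, A570. Adherent lines were read by SRB: fixed with cold 10% TCA, stained with 0.4% SRB in 1% acetic acid, A540. IC50 from four-parameter logistic fit; mean of ≥3 independent experiments.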

The test system of series [6] is Bel-7402. Description: Induction of DNA damage in human Bel7402 cells assessed as increase in gamma-H2AX levels at 1 to 100 nM after 1 hr by Western blot analysis. Type of series: functional, cell-based. Summed up: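 BEL-7402 cells (1.5 × 10⁵ per well, 12-well plates) exposed to compounds for 1 h. Phospho-Chk1 Ser345, phospho-Chk2 Thr68 and γH2AX detected by Western blot. Camptothecin at 1 μM served as the DNA-damage reference.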

The subject of series [7] is Bel-7402. The series is described as follows: Induction of apoptosis in human Bel7402 cells assessed as viable cells at 0.1 uM after 72 hrs by Annexin V/propidium iodide staining based flow cytometric analysis (reference value: 92.4%). In kind it is functional. The following applies: Bel-7402, 72 h, read-out: Activity.
The test system of series [8] is Bel-7402. Description: Induction of apoptosis in human Bel7402 cells assessed as necrotic cells at 0.1 uM after 72 hrs by Annexin V/propidium iodide staining based flow cytometric analysis (reference value: 0.38%). In kind it is functional. The method in brief:
as §3

A further series relates to U-118-MG. The series is described as follows: Antiproliferative activity against human U118MG cells after 72 hrs by SRB assay. Type of series: functional, cell-based. The following applies: pooled result: one value given for 25 cell lines, strains, targets or settings. The method in brief:
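Adherent cells seeded in 96-well plates and exposed in triplicate to compound for 72 h at 37 °C, humidified. Fixed with 10% ice-cold trichloroacetic acid, stained with 0.4% sulforhodamine B in 1% acetic acid, and absorbance read at 540 nm. IC50 fitted by four-parameter logistic; mean of at least three independent experiments.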

For series [9], the system named is Bel-7402. Description: Induction of apoptosis in human Bel7402 cells assessed as early apoptotic cells at 0.1 uM after 72 hrs by Annexin V/propidium iodide staining based flow cytometric analysis (reference value: 3.66%). In kind it is functional. The method in brief:
as §3

A further series has as its system HL-60. Description: Antiproliferative activity against human HL60 cells after 72 hrs by MTT assay. In kind it is functional, cell-based. The following applies: HL-60, 72 h. Summed up: as §4
Series [10] relates to Bel-7402. The series is described as follows: Inhibition of DNA synthesis in human Bel7402 cells assessed as BrdU incorporation at 0.1 uM preincubated for 1 hr followed by BrdU addition for 30 mins by FITC/propidium iodide staining based flow cytometry (reference value: 35.5%). In kind it is functional. More on the design: scale not given: the % may be the effect or the level left. Summed up: as §1

For another series, the system named is K562. Description: Antiproliferative activity against human K562 cells after 72 hrs by MTT assay. Type of series: functional, cell-based. Particulars: K562, 72 h. The method in brief: as §4
A further series has as its system K562/Adr. Description: Antiproliferative activity against human K562/ADR cells after 72 hrs by MTT assay. In kind it is functional, cell-based. Summed up:
as §4

The nature of series [11]: Resistance factor, ratio of IC50 for human KB/VCR cells to IC50 for human KB cells. Type of series: functional. The method in brief: as §2
A further series deals with A549. Description: Antiproliferative activity against human A549 cells assessed as reduction in viability after 72 hrs by SRB assay. In kind it is functional, cell-based. The following applies: A549, 72 h. The method in brief:
as §4

Series [12] deals with Bel-7402. The series is described as follows: Inhibition of DNA synthesis in human Bel7402 cells assessed as BrdU incorporation at 10 nM preincubated for 1 hr followed by BrdU addition for 30 mins by FITC/propidium iodide staining based flow cytometry (reference value: 35.5%). Type of series: functional. More on the design: scale not given: the % may be the effect or the level left. Summed up:
as §1

The subject of the next series is HL60/MX2. The series is described as follows: Antiproliferative activity against human HL60/MX2 cells after 72 hrs by MTT assay. In kind it is functional, cell-based. The following applies: HL60/MX2, 72 h. The method in brief:
as §4

In the next series the test system is KB. Description: Antiproliferative activity against human KB cells after 72 hrs by SRB assay. In kind it is functional, cell-based. The method in brief: as §4
Series [13] can be described thus: Resistance factor, ratio of IC50 for human K562/ADR cells to IC50 for human K562 cells. Type of series: functional. Summed up:
as §2

Series [14] in a line: Antiproliferative activity against human KB/VCR cells after 72 hrs by SRB assay. In kind it is functional, cell-based. Summed up:
as §4

The test system of series [15] is Bel-7402. Description: Cell cycle arrest in human Bel7402 cells assessed as accumulation in S-phase at 0.012 to 1 uM after 24 hrs by propidium iodide staining-based flow cytometry. Type of series: functional. Summed up: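 BEL-7402 cells exposed for 24 h, then fixed in 70% ethanol at −20 °C for ≥1 h. Stained with 50 μg/mL propidium iodide plus 10 μg/mL RNase A for 30 min in the dark at room temperature. DNA content read by flow cytometry on ≥1.0 × 10⁴ cells per sample.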

In series [16] the test system is Bel-7402. Description: Antiproliferative activity against human Bel7402 cells assessed as reduction in cell viability at 0.012 to 1 uM up to 10 days by fluorescence-based cell imaging method. Type of series: functional. The method in brief: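 Live-cell imaging (IncuCyte ZOOM) of BEL-7402 cells seeded at 1.5 × 10⁴ per well in 12-well plates. Cells treated in triplicate with a concentration gradient and imaged continuously for 10 days to build growth curves.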

Series [17] deals with Bel-7402. Description: Inhibition of colony formation in human Bel7402 cells at 0.01 to 10 uM after 24 hrs by SRB staining-based plate colony formation assay. In kind it is functional, cell-based. Summed up:
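BEL-7402 cells seeded at 200 per well, treated in triplicate 24 h, washed twice with PBS, then grown 12 days in fresh medium; colonies stained with SRB and those ≥1 mm diameter counted; three independent experiments, mean ± SD.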

Activity calls are given as the source filed them. No cut-off for these calls is given here.

With `COc1cc2c3c(c4ccc(O)cc4c2cc1OC)CN1CCCC[C@@H]1C3`, the cytotoxicity at 24 h, 0.3 µM in series [1] is 50%. Besides, the inhibition result in the series on Bel-7402 [2] was “Dose-dependent effect”. Further, the “Ratio IC50” value stood at 0.9 in series [3], 0.8 in series [11] and 1.2 in series [13]. The Activity is 19.8% with Bel-7402 [4]; 2.57% in the series on Bel-7402 [8]; 5.16% with Bel-7402 [9]; 4.83% in the series with Bel-7402 [10]; 5.07% with Bel-7402 [12]. Besides, the IC50 in the series on Bel-7402 [5] was 1.7 nM; in the series with U-118-MG it was 2.1 nM; in the series on HL-60, 1.8 nM; in the series on K562 it was 2.2 nM; with K562/Adr it was 2.6 nM; in the series on A549 it was 0.7 nM. Moreover, the IC50 in the series with HL60/MX2 was found to be 1.7 nM; in the series with KB, 1.2 nM; in series [14], 1 nM. The outcome in the series with Bel-7402 [6] was inactive. Besides, in the series on Bel-7402 [7], the viability at 0.1 µM was determined as 72.4%.
As for `COc1cc2c3c(c4cc(OC)c(OC)cc4c2cc1OC)[C@H](O)[C@@H]1CCCN1C3`, the inhibition entry with Bel-7402 [2] is “Dose-dependent effect”. The “Ratio IC50” value in series [3] came out at 1.3; in series [11], 1.1; in series [13], 1.4. For the same molecule, the result in the series on Bel-7402 [15] was Active. The Activity is reported as 2.22% in the series on Bel-7402 [4], 0.37% with Bel-7402 [8], 2.86% in the series on Bel-7402 [9] and 32.5% in the series with Bel-7402 [10]. In addition, the IC50 was found to be 110 nM in the series on Bel-7402 [5]; 167 nM with U-118-MG; 213 nM in the series on HL-60; 98.4 nM in the series with K562; 138 nM in the series on K562/Adr; 283 nM with A549. Moreover, the IC50 in the series with HL60/MX2 worked out at 278 nM; in the series with KB it was 58.2 nM; in series [14], 65.2 nM. Also, in the series with Bel-7402 [7], the viability at 0.1 µM was found to be 94.6%. The inhibition entry in the series on Bel-7402 [16] and with Bel-7402 [17] was “Active” in each case.
